32 compounds from ChEMBL document CHEMBL1800052, “Regioselective Suzuki coupling of dihaloheteroaromatic compounds as a rapid strategy to synthesize potent rigid combretastatin analogues” (J Med Chem, 2011) can be followed below.

Test [1] concerns SH-SY5Y. Put plainly: Cytotoxicity against human SH-SY5Y cells assessed as cell viability at 1 uM after 48 hrs by MTT assay. Format: functional. To be noted: read-out: Activity. The essentials: (§1)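 SH-SY5Y cells in 50% DMEM/50% F-12 with 10% FBS, 2 mM L-glutamine, penicillin and streptomycin, grown 48 h with or without compound. Cells were washed in Locke's solution (pH 7.6), given MTT (250 μg/mL) for 30 min at 37 °C, solubilized in isopropyl alcohol/HCl, and read at 570 nm. Single-point values are % viable cells at 1 μM. IC50s come from fitted full concentration-response curves; mean ± SD of 12 determinations from 3 experiments.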

For test [2], the system named is HeLa. Put plainly: Cytotoxicity against human HeLa cells assessed as cell viability after 48 hrs by MTT assay. Format: functional, cell-based.
The subject of test [3] is SH-SY5Y. Put plainly: Cytotoxicity against human SH-SY5Y cells assessed as cell viability after 48 hrs by MTT assay. Format: functional, cell-based. The essentials: as §1
Test [4] has as its system HeLa. Put plainly: Cell cycle arrest in human HeLa cells assessed as accumulation at G2/M phase at 3 times IC50 value after 16 hrs using propidium iodide staining by FACS analysis. Type of test: functional, cell-based. The essentials:
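Cells were treated 16 h with vehicle or 3 × IC50 compound, washed in PBS, fixed in ice-cold 30:70 PBS/EtOH, and stored at −20 °C. They were then treated with RNase (100 μg/mL) for 30 min at RT and stained with propidium iodide (100 μg/mL) in PBS with 5 mM EDTA for 30 min in the dark. DNA content was read by flow cytometry, representative of three experiments.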

Test [5] deals with T1, Tubulin alpha (Homo sapiens) (UniProt P0DPH7+P68366+Q71U36+P68363+Q9BQE3+Q6PEY2+A6NHL2+Q9NY65). As to the kind of experiment: Inhibition of tubulin alpha in human SH-SY5Y cells assessed as inhibition of tubulin alpha polymerization at 3 times IC50 value after 24 hrs by immunofluorescence. Type of test: cell-based. The essentials: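 Cells were fixed in 3.7% paraformaldehyde for 20 min, permeabilized in ice-cold 80% MeOH, and blocked with 0.2% fish gelatine. Staining used anti-α-tubulin (1:1000, 20 min RT), then Alexa 488 anti-mouse with DRAQ5 nuclear stain. Imaging was by confocal microscopy with a 63× oil objective.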

For test [6], the target named is T1, Tubulin alpha (Homo sapiens). Put plainly: Inhibition of tubulin alpha polymerization in human HeLa cells assessed as decreased pelletable tubulin alpha fraction at 3 times IC50 value after 16 hrs by Western blotting in presence of paclitaxel. Format: cell-based. The essentials: (§2)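 Cells were grown 16 h with or without drug (3 × IC50), trypsinized, and lysed 10 min at RT in hypotonic buffer (20 mM Tris-HCl pH 6.8, 1 mM MgCl2, 2 mM EGTA, 0.5% NP-40, protease inhibitors) containing 4 μg/mL paclitaxel. Protein-normalized lysate (50 μg) was spun at 13 000 rpm for 15 min. Pellet (polymerized) and supernatant (free) fractions were run on 10% SDS-PAGE and blotted with anti-α-tubulin, read by chemiluminescence.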

The target is the same in test [7]. As to the kind of experiment: Inhibition of tubulin alpha polymerization in human HeLa cells assessed as increase in soluble tubulin alpha fraction at 3 times IC50 value after 16 hrs by Western blotting in presence of paclitaxel. Type of test: cell-based. The essentials: as §2
Test [8] can be described thus: Inhibition of tubulin alpha polymerization. As to conditions: concentration not given here.

SMILES strings stand for the structures. The source made the active and inactive calls. The rule behind the calls is not given here.

Consider `COc1cc(-c2cscc2-c2cc(OC)c(OC)c(OC)c2)cc(OC)c1OC`, for which, in the test with SH-SY5Y [1], the viability at 1 µM was 91%.

On to `COc1cccc(-c2cscc2-c2cc(OC)c(OC)c(OC)c2)c1`, for which, in the test on SH-SY5Y [1], the viability at 1 µM was determined as 49%.

With `COc1cc(-c2cscc2-c2cnc3ccccc3c2)cc(OC)c1OC`, in the test on SH-SY5Y [1], the viability at 1 µM came to 45%.

Regarding `COc1ccc(-c2cscc2-c2cc(OC)c(OC)c(OC)c2)cc1C`, the viability at 1 µM in the test with SH-SY5Y [1] came to 80%.

With `COc1ccc(-c2cscc2-c2cc(OC)c(OC)c(OC)c2)cc1`, the IC50 is 420 nM in the test on HeLa [2] and 480 nM in the test on SH-SY5Y [3]. Moreover, the viability at 1 µM in the test with SH-SY5Y [1] was determined as 31%.

As for `COc1ccc(-c2cscc2-c2cc(OC)c(OC)c(OC)c2)cc1F`, in the test with SH-SY5Y [1], the viability at 1 µM was 52%.

As for `COc1cc(-c2cscc2-c2cccc([N+](=O)[O-])c2)cc(OC)c1OC`, the viability at 1 µM with SH-SY5Y [1] amounted to 108%.

As for `COc1cc(-c2cscc2-c2ccc(OC(F)(F)F)cc2)cc(OC)c1OC`, the viability at 1 µM with SH-SY5Y [1] is 93%.

As for `COc1cc(-c2cscc2-c2ccc3c(c2)OCO3)cc(OC)c1OC`, the viability at 1 µM in the test with SH-SY5Y [1] was found to be 65%.

Regarding `COc1cc(-c2cscc2-c2ccc3c(c2)OCCO3)cc(OC)c1OC`, the IC50 in the test on HeLa [2] was found to be 420 nM; in the test with SH-SY5Y [3], 350 nM. Also, the viability at 1 µM in the test with SH-SY5Y [1] came to 27%. Further, the result with HeLa [4] was Active.

Turning to `COc1ccc(-c2occc2-c2cc(OC)c(OC)c(OC)c2)cc1`, the figures for the IC50 with HeLa [2] and in the test on SH-SY5Y [3] were 170 nM and 34 nM, respectively. Also, the viability at 1 µM with SH-SY5Y [1] worked out at 24%. Also, the “tubulin polymerization inhibition (qualitative call)” value (“tubulin polymerization inhibition” below) in test [5] was “Active”.

Turning to `COc1ccc(-c2ccoc2-c2cc(OC)c(OC)c(OC)c2)cc1O`, the inhibition entry in test [6] and in test [7] was “Active” in each case. Also, the IC50 was 3.1 nM in the test on HeLa [2] and 2.4 nM with SH-SY5Y [3]. In the test on SH-SY5Y [1], the viability at 1 µM was 23%. Also, the “tubulin polymerization inhibition” value in test [5] is “Active”. In the test on HeLa [4], the outcome was Active.

As to `COc1cccc(-c2cscc2-c2cc(OC)c(OC)c(OC)c2)c1F`, the figures for the IC50 in the test with HeLa [2] and in the test with SH-SY5Y [3] were 430 nM and 330 nM, respectively. The viability at 1 µM in the test with SH-SY5Y [1] amounted to 28%.

In the case of `COc1cc(-c2cscc2-c2cccnc2)cc(OC)c1OC`, in the test on SH-SY5Y [1], the viability at 1 µM turned out to be 109%.

Turning to `COc1ccc(-c2cscc2-c2cc(OC)c(OC)c(OC)c2)cc1O`, the inhibition entry in test [6] and in test [7] was “Active” throughout. For the same compound, the IC50 in the test with HeLa [2] turned out to be 200 nM; with SH-SY5Y [3], 79 nM. For the same compound, the viability at 1 µM in the test with SH-SY5Y [1] was found to be 29%. The “tubulin polymerization inhibition” value in test [5] is “Active”. For the same compound, the result with HeLa [4] was Active.

Turning to `COc1ccc(-c2cscc2-c2cc(OC)c(OC)c(OC)c2)cc1OC`, in the test with SH-SY5Y [1], the viability at 1 µM stood at 94%.

`COc1ccc(C2=C(c3cc(OC)c(OC)c(OC)c3)CCC2)cc1O`: the inhibition entry in test [6] and in test [7] was “Active” each time. Further, the half-inhibitory concentration (IC50) with HeLa [2] was 300 nM; in the test with SH-SY5Y [3], 37 nM. The viability at 1 µM with SH-SY5Y [1] stood at 33%. Moreover, the “tubulin polymerization inhibition” value in test [5] is “Active”. Also, in the test with HeLa [4], the result was Active.

With `COc1cc(-c2cscc2-c2cccc3ccccc23)cc(OC)c1OC`, the viability at 1 µM in the test with SH-SY5Y [1] was found to be 83%.

Regarding `COc1cc(-c2cscc2-c2ccc(Cl)c(C(F)(F)F)c2)cc(OC)c1OC`, the viability at 1 µM with SH-SY5Y [1] worked out at 91%.

Regarding `COc1ccc(-c2ccoc2-c2cc(OC)c(OC)c(OC)c2)cc1`, the IC50 in the test on HeLa [2] was determined as 17 nM; in the test with SH-SY5Y [3], 28 nM. Besides, the viability at 1 µM with SH-SY5Y [1] came out at 23%.

Regarding `COc1ccc(/C=C\c2cc(OC)c(OC)c(OC)c2)cc1O` [COMBRETASTATIN A4], the inhibition entry in test [6] and in test [7] was “Active” each time. Also, the IC50 in the test on HeLa [2] came to 1.7 nM; in the test with SH-SY5Y [3], 2.3 nM. Besides, the viability at 1 µM with SH-SY5Y [1] stood at 23%. Moreover, in test [5], the “tubulin polymerization inhibition” value was “Active”. In addition, in the test with HeLa [4], the outcome was Active.

As to `COc1cc(-c2cscc2-c2cccc(C#N)c2)cc(OC)c1OC`, the viability at 1 µM with SH-SY5Y [1] worked out at 97%.

On to `COc1cc(-c2cscc2-c2ccc(SC)cc2)cc(OC)c1OC`, for which the viability at 1 µM in the test on SH-SY5Y [1] is 51%.

Consider `COc1cc(-c2cscc2-c2ccc(C)c(C)c2)cc(OC)c1OC`, for which, in the test on SH-SY5Y [1], the viability at 1 µM came out at 84%.

Turning to `COc1cc(-c2cscc2-c2cccc(C(F)(F)F)c2)cc(OC)c1OC`, the viability at 1 µM in the test on SH-SY5Y [1] turned out to be 91%.

For `COc1ccc(-c2cscc2-c2cc(OC)c(OC)c(OC)c2)cn1`, the viability at 1 µM in the test on SH-SY5Y [1] was determined as 82%.

Take `COc1cc(-c2cscc2-c2cccc3ncccc23)cc(OC)c1OC`: the viability at 1 µM in the test on SH-SY5Y [1] came out at 100%.

On to `COc1ccc(-c2cscc2-c2cc(OC)c(OC)c(OC)c2)c(OC)c1`, for which the viability at 1 µM with SH-SY5Y [1] stood at 90%.

As for `COc1cc(-c2cscc2-c2ccc(O)cc2)cc(OC)c1OC`, in the test on SH-SY5Y [1], the viability at 1 µM came out at 93%.

With `COc1cc(-c2cscc2-c2cccc(OC)c2OC)cc(OC)c1OC`, the viability at 1 µM with SH-SY5Y [1] came to 90%.

On to `COc1cc(-c2cscc2-c2ccc(C)c(F)c2)cc(OC)c1OC`, for which the IC50 turned out to be 420 nM in the test with HeLa [2] and 310 nM in the test with SH-SY5Y [3]. The viability at 1 µM with SH-SY5Y [1] worked out at 30%. In addition, the outcome in the test with HeLa [4] was Active.

Regarding `COc1ccc(-c2occc2-c2cc(OC)c(OC)c(OC)c2)cc1O`, the inhibition result in test [6] and in test [7] was “Active” throughout. For the same compound, the IC50 in the test on HeLa [2] came to 20 nM; in the test on SH-SY5Y [3], 9.4 nM. For the same compound, in the test with SH-SY5Y [1], the viability at 1 µM was 20%. The inhibition in test [8] stood at 50%. The result with HeLa [4] was Active.
